APP 5'UTR act – activators of APP 5'UTR luciferase reporter, primary screen, SH-SY5Y cells. SH-SY5Y APP 5'UTR luciferase reporter, luminescence; zero percent = DMSO vehicle wells. activation, % at 2 µM. 1% of 190,000 active;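 active = activation above a set limit, based on mean plus 3 SD of controls, cut at about 140% in these data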
STAT1 inh-1 – STAT1 signaling inhibitors, primary screen, cell-based, HTS, luciferase reporter; inhibition, % at 5.5 µM; 0.35% of 200,000 active; NIH 3T3 STAT1-luciferase reporter, IFN-gamma, luminescence; AID 920, 2007;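 active = inhibition above a set limit, the mean inhibition across all tested compounds plus 3 SD, cut at about 34% in these data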
NF-kB neuron act – activators of NF-kB expression in neurons, primary screen, cell-based, HTS | AID 1239, 2008 | fold change at 12.5 µM | 1.6% of 190,000 active | human neuronal cells, NF-kB reporter expression; stronger effect = higher value; in the data active = fold change above about 3.3
STAT3 inh – IL-6 driven STAT3 reporter inhibitors, primary screen, U3A cells, luciferase, luminescence, MLSCN library | IL-6 STAT3-luciferase reporter; host cell line lacks STAT1 | inhibition, % at 5.5 µM | 0.89% of 190,000 active | AID 862, 2007;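 active = inhibition above the mean inhibition across all screened compounds plus 3 SD, cut at about 44% in these data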
STAT1 activator – STAT1 signaling activators, primary screen, cell-based, HTS, luciferase reporter; 2.6% of 200,000 active; NIH 3T3 STAT1-luciferase reporter, IFN-gamma, luminescence; 100% = IFN-gamma alone, no compound; activation (% of control), % at 5.5 µM; AID 932, 2007;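 active = activation above the screen-wide mean activation plus 3 SD, cut at about 130% in these data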
STAT3 activator – IL-6 driven STAT3 reporter potentiators, primary screen, U3A cells, luciferase, luminescence, MLSCN library; 0.91% of 190,000 active; IL-6 STAT3-luciferase reporter; 100% = signal with IL-6 EC80 alone; activation (% of control), % at 5.6 µM;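 active = activation above the screen-wide mean of compound activation plus 3 SD, cut at about 130% in these data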
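Assay system – human STAT1-deficient U3A cells with stable STAT3-luciferase reporter · Also added – IL-6 (33 ng/mL) · Schedule – compound 1 h, then IL-6 6 h at 37 °C · Technique – reporter luminescence signal · Evaluation – % activation versus median of IL-6-stimulated wells · Benchmarks – IL-6-only wells as 100% reference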
STAT1 inh-2 – STAT1 signaling inhibitors, confirmation, cell-based, HTS, luciferase reporter; inhibition, % at 5.5 µM; AID 1263, 2008; 55% of 200 active; NIH 3T3 STAT1-luciferase reporter, IFN-gamma, luminescence; shares compounds with STAT1 inh-1;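 active = triplicate mean inhibition exceeding the hit cutoff computed for the primary STAT1 screen, cut at about 35% in these data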
NFkB inh STAT1ct – NF-kB reporter inhibitors, TNF-alpha stimulated, counter-screen for STAT1 inhibitor project, cell-based, HEK293T, luciferase luminescence. shares compounds with STAT1 inh-1. AID 1303, 2008. inhibition, % at 5.7 µM. 30% of 200 active. TNF-alpha induced;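 active = inhibition above the mean of solvent-only control wells plus 3 SD of those wells, cut at about 15% in these data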
STAT3 inh STAT1c – STAT3 reporter inhibition by STAT1 hits, counter-screen for STAT1 inhibitor project, U3A cells, luciferase, luminescence, triplicate; AID 1310, 2008; shares compounds with STAT1 inh-1; 20% of 200 active; IL-6 STAT3 luciferase reporter; cells lacking STAT1; inhibition, % at 5.7 µM;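 active = inhibition above the mean of solvent-only control wells plus 3 SD, set per campaign, cut at about 25% in these data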
Hits are given with their value; n = inactive; x = no result given. Hits are enriched below; roughly 5.1% of the tested compounds scored in any of these assays.

SMILES | APP 5'UTR act | STAT1 inh-1 | NF-kB neuron act | STAT3 inh | STAT1 activator | STAT3 activator | STAT1 inh-2 | NFkB inh STAT1ct | STAT3 inh STAT1c
Cc1ccc2sc(-c3ccc(NC(=O)/C=C\C(=O)O)cc3)nc2c1 | 197 | 43 | 5.4 | n | n | n | n | n | n
Cc1nn(-c2ccccc2)c(C)c1/C=C/C(=O)OCC(=O)NC1CCS(=O)(=O)C1 (stereo not drawn) | n | n | x | n | n | n | x | x | x
CCOC(=O)c1ccc(CC(=O)c2ccc(O)cc2O)o1 | n | 51 | n | n | n | n | 46 | 32 | n
O=C(Nc1cccnc1)c1ccc(C(=O)Nc2cccnc2)cc1 | n | n | n | n | n | n | x | x | x
Cc1ccc(C)c(SCC(=O)Nc2cc(C)nn2-c2ccc(F)cc2)c1 | n | n | n | n | n | n | x | x | x
Cc1ccc(S(=O)(=O)N2CCN(S(=O)(=O)N3CCCCCC3)CC2)cc1 | n | n | n | n | n | n | x | x | x
Cc1c(C(=O)Nc2cccc(Cl)c2)c2ccccn2c1CCc1ccncc1 | n | 35 | n | n | n | n | n | n | n
CN(C)c1ccc(/C=C2\CCC/C(=C\c3ccccc3)C2=O)cc1 | n | n | n | n | n | n | x | x | x
C=CCOC(=O)C1=C[C@H](c2ccc(Br)cc2)[C@@H](CCCO)[C@H](OCC)O1 | n | 38 | n | x | n | x | n | n | n
CCOC(=O)C1=C(N)OC(CCl)=C(C#N)C1c1ccsc1 (stereo not drawn) | n | n | n | n | n | n | x | x | x
Cc1nc2ccccc2n1CC(=O)OCC(=O)NCc1ccccc1 | n | n | n | n | n | n | x | x | x
O=C(c1ccc(Cl)cc1)N1CCN(c2ccnc3cc(Cl)ccc23)CC1 | n | 48 | n | n | n | n | 47 | n | n
COC(=O)Nc1nc2ccc(Br)cc2s1 | n | n | n | n | n | n | x | x | x
Cc1nc(C)c(Cc2ccccc2Cl)c(=O)[nH]1 | n | n | n | n | n | n | x | x | x
Cc1c(C(=O)N2CCc3ccccc3C2)sc2nc(-c3ccccc3)cn12 | n | n | n | n | n | n | x | x | x
CCOC(=O)C(=CNc1cc(C)nn1-c1ccc(Cl)cc1)C(=O)OCC | n | 59 | n | n | n | n | 55 | 17 | n
CN1CCN(NC(=O)c2cc(Br)ccc2Cl)CC1 | n | n | n | n | n | n | x | x | x
O=C(Nc1ccccc1Cl)c1ccc(Cl)cc1Cl | n | n | n | n | n | n | x | x | x
c1ccc(-c2cc3c(nn2)CCc2nonc2-3)cc1 | n | n | n | n | n | n | x | x | x
COc1ccc(N=Cc2[nH]c3ccccc3c2O)cc1 | n | n | n | n | n | n | x | x | x
O=C(O)c1ccccc1C(=O)Nc1ccc(Oc2cccc3ccccc23)cc1 | n | 63 | n | n | n | n | n | 23 | n
CN1CCN(Cc2nc3ccccc3c(=O)n2Cc2nc(-c3ccc4ccccc4c3)cs2)CC1 | n | 45 | 16 | n | n | n | 40 | n | n
Oc1ccc(Oc2ccc3c(C(F)(F)F)cc(C(F)(F)F)nc3n2)cc1 | n | 62 | n | n | n | n | 54 | 23 | n
O=C(CCCC(=O)OCC(=O)c1cccs1)Nc1ccc(F)cc1 | n | n | n | n | n | n | x | x | x
COc1cccc(-n2nnnc2S(C)(=O)=O)c1 | n | 35 | n | n | n | n | 44 | n | n
SMILES | APP 5'UTR act | STAT1 inh-1 | NF-kB neuron act | STAT3 inh | STAT1 activator | STAT3 activator | STAT1 inh-2 | NFkB inh STAT1ct | STAT3 inh STAT1c
CC(=O)c1cccc(NS(=O)(=O)c2ccc(N/C=C\C(=O)c3ccc(C)cc3)cc2)c1 | n | n | n | n | n | n | x | x | x
CCSc1nnc(-c2ccc(OC)cc2)o1 | n | n | n | n | n | n | x | x | x
COc1ccc(-c2cc(C(F)(F)F)nc(S(=O)(=O)CCCC(=O)Nc3cccc(O)c3)n2)cc1OC | n | 38 | n | n | n | n | 39 | n | n
COc1ccc(N/N=C(\C#N)C(=N)SCc2ccccc2)cc1 | n | 37 | n | n | n | n | n | 59 | n
C#Cc1ccc([C@@H]2C=C(C(=O)OCC=C)O[C@H](OCC)[C@H]2CCCO)cc1 | n | 37 | n | x | n | x | n | n | n
Cc1cc(C(=O)COC(=O)CNC(=O)c2ccccc2)c(C)n1CC1CCCO1 (stereo not drawn) | n | 37 | n | n | n | n | n | n | n
COc1ccccc1-c1cc(C(F)(F)F)nc(S(=O)(=O)CCCC(=O)N2CCOCC2)n1 | n | 43 | n | n | n | n | 44 | n | n
CN1CCN(Cc2nc3ccccc3c(=O)n2Cc2nc(-c3cccc([N+](=O)[O-])c3)cs2)CC1 | n | 62 | n | n | n | n | 38 | n | n
COc1cccc(C(=O)/C=C/c2ccc(OCC#N)c(OC)c2)c1 | n | n | n | n | n | n | x | x | x
COc1ccc(NC(=O)CCCc2c[nH]c3ccccc23)cc1OC | n | n | n | n | n | n | x | x | x
c1ccc(CCNc2ncnc3sccc23)nc1 | n | n | n | n | n | n | x | x | x
Oc1cccc(/C=N/Nc2cccc3cccnc23)c1 | 227 | 49 | 8.9 | n | n | n | n | n | n
O=C(O)c1cccc(N/N=C/c2cccnc2)c1 | n | 40 | n | n | n | n | n | 31 | n
Nc1nc(CCl)nc(Nc2ccccc2)n1 | n | n | n | n | n | n | x | x | x
COc1cccc(C2c3[nH]c4ccccc4c3CCN2Cc2cnc(C)s2)c1OC (stereo not drawn) | n | 60 | x | n | n | n | n | n | n
Cc1cc(C)n(S(=O)(=O)/C=C/c2ccccc2)n1 | n | 38 | n | n | n | n | 42 | n | n
O=C(Nc1ccccc1C(=O)O)c1ccc(Br)c(S(=O)(=O)NCc2ccccc2)c1 | n | 51 | n | n | n | n | n | n | n
O=C(NCc1n[nH]c(=S)n1-c1ccc(Br)cc1)c1cccs1 | n | n | n | n | n | n | x | x | x
CCOC(=O)C1=C(CC)Nc2ccccc2N=C1NC(=O)c1ccc(OC)c(S(=O)(=O)N2CCCCC2C)c1 (stereo not drawn) | n | 37 | n | n | n | n | n | n | n
CCOc1ccccc1C(=O)Nc1ccccc1-c1ccccc1 | n | n | n | n | n | n | x | x | x
O=C(c1ccc(Cn2c(=S)[nH]c3ccccc3c2=O)cc1)N1CCN(c2ccccn2)CC1 | n | 44 | n | n | n | n | 35 | n | 27
